Here are results for 24 compounds from ChEMBL document CHEMBL1127751, “Novel Asp32-replacement tetrapeptide analogues as potent and selective CCK-A agonists” (J Med Chem, 1994).

Molecules are shown by their SMILES. pIC50: −log10 of the molar value. Starred links: 1 amine or outer side, 2 acyl side, 3 side chain; linkers in the order of their positions; H or OH if unused. Non-standard residues stand in square brackets, D forms with d. Residues, ends and D or L forms follow the SMILES beside them. Groups on a side chain read outwards from the residue. ξ: configuration not given here. *: point of attachment. NMeF = CN[C@@H](Cc1ccccc1)C(=O)O; ξW = NC(Cc1c[nH]c2ccccc12)C(=O)O; NH(2-Me-phenyl) = Cc1ccccc1N*; ξNMeF = CNC(Cc1ccccc1)C(=O)O; β3hP = O=C(O)C[C@@H]1CCCN1; ξF = NC(Cc1ccccc1)C(=O)O; Boc = CC(C)(C)OC(=O)*; CO = O=C([*:1])[*:2]; Sar = CNCC(=O)O

In experiment [1] the target is T1, Cholecystokinin receptor type A (Cavia porcellus) (UniProt Q63931).
T1 sequence (whole entry): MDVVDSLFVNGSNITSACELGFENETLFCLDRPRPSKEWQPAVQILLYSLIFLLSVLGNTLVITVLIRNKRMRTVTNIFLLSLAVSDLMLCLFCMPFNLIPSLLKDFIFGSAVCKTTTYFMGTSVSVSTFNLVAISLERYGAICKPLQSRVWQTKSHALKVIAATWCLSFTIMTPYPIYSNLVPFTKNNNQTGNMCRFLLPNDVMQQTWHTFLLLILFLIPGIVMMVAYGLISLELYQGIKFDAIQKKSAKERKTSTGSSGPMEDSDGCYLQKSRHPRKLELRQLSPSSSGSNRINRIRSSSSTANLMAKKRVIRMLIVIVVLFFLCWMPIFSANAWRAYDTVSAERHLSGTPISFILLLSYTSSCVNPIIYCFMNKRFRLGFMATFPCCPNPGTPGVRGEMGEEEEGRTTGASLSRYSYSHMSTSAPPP
The experiment is described as follows: Percent response in PI hydrolysis relative to maximal response elicited by CCK-8 in guinea pig at 10e-6 M.

Experiment [2] deals with Cholecystokinin receptor type B (Cavia porcellus). The experiment is described as follows: Percent inhibition of specific [125I]Bolton-Hunter CCK-8 binding in guinea pig cortex at 10e-6 M.
The target in experiment [3] is T2, Cholecystokinin receptor type A (Cavia porcellus, UniProt Q63931).
T2 sequence (Q63931 whole entry): T1 sequence (whole entry)
Put plainly: Concentration that inhibited 50% of specific binding of [125I]Bolton-Hunter CCK-8 binding in guinea pig pancreas.

For experiment [4], the species on record is Rattus norvegicus. The experiment is described as follows: Dose required to reduce food intake by 50% in rats. Type of experiment: functional. Put shortly:
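Rats dosed intraperitoneally in nmol/kg, with 7–8 animals per group in each experiment. Food intake was compared with vehicle controls. The dose reducing intake by 50% was calculated from the dose–response data and reported with an interval.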

The term inhibition denotes how much of the control response was suppressed. The low end stands for a weak effect, the high end for a strong effect. As usually defined, the pIC50 is the negative decadic logarithm of the IC50, by convention in mol/L. Low readings indicate a large IC50, high ones a small IC50. The term ED50 denotes the midpoint of the dose-response relation. Read a high ED50 as weaker potency. In experiment [1], `Cc1ccccc1NC(=O)NCCCC[C@H](NC(=O)C(Cc1c[nH]c2ccccc12)NC(=O)OC(C)(C)C)C(=O)N[C@@H]1CC(=O)N([C@@H](Cc2ccccc2)C(N)=O)C1` (stereo not given in full) gave a PI hydrolysis of 89%. Moreover, the inhibition in experiment [2] came out at 39%. For the same compound, in experiment [3], the pIC50 was 7.80. This compound displayed an ED50 in experiment [4] of 0.03 µmol/kg.

On to `Cc1ccccc1NC(=O)NCCCC[C@H](NC(=O)C(Cc1c[nH]c2ccccc12)NC(=O)OC(C)(C)C)C(=O)NCCCC(=O)N(C)C(Cc1ccccc1)C(N)=O` (stereo not given in full), for which the PI hydrolysis in experiment [1] is 67%. The compound further came in with an inhibition in experiment [2] of 11%. Further, the pIC50 in experiment [3] was 7.57.

For `Cc1ccccc1NC(=O)NCCCC[C@H](NC(=O)C(Cc1c[nH]c2ccccc12)NC(=O)OC(C)(C)C)C(=O)N1CCC[C@H]1CC(=O)N(C)C(Cc1ccccc1)C(N)=O` (stereo partly drawn) (Boc-[ξW]K([CO-NH(2-Me-phenyl)])[β3hP][ξNMeF]-NH2), the PI hydrolysis in experiment [1] worked out at 92%. In experiment [2], this compound gave an inhibition of 13%. This compound had a pIC50 in experiment [3] of 7.77.

For the compound `Cc1ccccc1NC(=O)NCCCC[C@H](NC(=O)C(Cc1c[nH]c2ccccc12)NC(=O)OC(C)(C)C)C(=O)N(C)CC(=O)N(C)C(Cc1ccccc1)C(N)=O` (stereo not given in full) (Boc-[ξW]K([CO-NH(2-Me-phenyl)])[Sar][ξNMeF]-NH2), the PI hydrolysis in experiment [1] turned out to be 33%.

Consider `Cc1ccccc1NC(=O)NCCCC[C@H](NC(=O)C(Cc1c[nH]c2ccccc12)NC(=O)OC(C)(C)C)C(=O)NCCC(=O)N(C)C(Cc1ccccc1)C(N)=O` (stereo not given in full), for which, in experiment [1], the PI hydrolysis was determined as 47%. In experiment [2], this compound registered an inhibition of 9%. Also, the pIC50 in experiment [3] is 7.57.

Take `Cc1ccccc1NC(=O)NCCCC[C@H](NC(=O)[C@H](Cc1c[nH]c2ccccc12)NC(=O)OC(C)(C)C)C(=O)N(C)CC(=O)N(C)[C@@H](Cc1ccccc1)C(N)=O` (Boc-WK([CO-NH(2-Me-phenyl)])[Sar][NMeF]-NH2): in experiment [3], the pIC50 is 7.08.

Regarding `Cc1ccccc1NC(=O)NCCCC[C@H](NC(=O)C(Cc1c[nH]c2ccccc12)NC(=O)OC(C)(C)C)C(=O)NCC(=O)NC(Cc1ccccc1)C(N)=O` (stereo not given in full) (Boc-[ξW]K([CO-NH(2-Me-phenyl)])G[ξF]-NH2), in experiment [1], the PI hydrolysis came out at 17%. The same compound returned an inhibition in experiment [2] of 14%.

In the case of `Cc1ccccc1NC(=O)NCCCC[C@H](NC(=O)C(Cc1c[nH]c2ccccc12)NC(=O)OC(C)(C)C)C(=O)NCCCCC(=O)NC(Cc1ccccc1)C(N)=O` (stereo not given in full), the PI hydrolysis in experiment [1] stood at 2%. Moreover, in experiment [3], the pIC50 was 5.74.

Regarding `Cc1ccccc1NC(=O)NCCCC[C@H](NC(=O)C(Cc1c[nH]c2ccccc12)NC(=O)OC(C)(C)C)C(=O)NCC(=O)N(C)C(Cc1ccccc1)C(N)=O` (stereo not given in full) (Boc-[ξW]K([CO-NH(2-Me-phenyl)])G[ξNMeF]-NH2), the PI hydrolysis in experiment [1] is 28%. In experiment [2], this compound gave an inhibition of 0%.

In turn, `Cc1ccccc1NC(=O)NCCCC[C@H](NC(=O)C(Cc1c[nH]c2ccccc12)NC(=O)OC(C)(C)C)C(=O)N(C)CCC(=O)N(C)C(Cc1ccccc1)C(N)=O` (stereo not given in full) displayed a PI hydrolysis in experiment [1] of 36%. The compound further gave a pIC50 in experiment [3] of 8.15.

The compound `Cc1ccccc1NC(=O)NCCCC[C@H](NC(=O)[C@H](Cc1c[nH]c2ccccc12)NC(=O)OC(C)(C)C)C(=O)N(C)CC(=O)N[C@@H](Cc1ccccc1)C(N)=O` (Boc-WK([CO-NH(2-Me-phenyl)])[Sar]F-NH2) gave a pIC50 in experiment [3] of 6.58.

`Cc1ccccc1NC(=O)NCCCC[C@H](NC(=O)C(Cc1c[nH]c2ccccc12)NC(=O)OC(C)(C)C)C(=O)N(C)CCCC(=O)NC(Cc1ccccc1)C(N)=O` (stereo not given in full) gave a PI hydrolysis in experiment [1] of 8%. This compound also had an inhibition in experiment [2] of 11%. For the same compound, the pIC50 in experiment [3] is 6.41.

Turning to `Cc1ccccc1NC(=O)NCCCC[C@H](NC(=O)C(Cc1c[nH]c2ccccc12)NC(=O)OC(C)(C)C)C(=O)NCCCCC(=O)N(C)C(Cc1ccccc1)C(N)=O` (stereo not given in full), in experiment [1], the PI hydrolysis turned out to be 7%. Besides, the inhibition in experiment [2] worked out at 7%. Moreover, the pIC50 in experiment [3] is 5.93.

`Cc1ccccc1NC(=O)NCCCC[C@H](NC(=O)C(Cc1c[nH]c2ccccc12)NC(=O)OC(C)(C)C)C(=O)N(C)CC(=O)NC(Cc1ccccc1)C(N)=O` (stereo not given in full) (Boc-[ξW]K([CO-NH(2-Me-phenyl)])[Sar][ξF]-NH2) returned a PI hydrolysis in experiment [1] of 24%. The compound further gave an inhibition in experiment [2] of 5%.

For the compound `Cc1ccccc1NC(=O)NCCCC[C@H](NC(=O)C(Cc1c[nH]c2ccccc12)NC(=O)OC(C)(C)C)C(=O)N1CCC[C@H]1CC(=O)NC(Cc1ccccc1)C(N)=O` (stereo partly drawn) (Boc-[ξW]K([CO-NH(2-Me-phenyl)])[β3hP][ξF]-NH2), the PI hydrolysis in experiment [1] was found to be 68%. Also, in experiment [3], the negative-log IC50 (pIC50) was 6.62.

Turning to `Cc1ccccc1NC(=O)NCCCC[C@H](NC(=O)C(Cc1c[nH]c2ccccc12)NC(=O)OC(C)(C)C)C(=O)NCCC(=O)NC(Cc1ccccc1)C(N)=O` (stereo not given in full), the PI hydrolysis in experiment [1] came to 16%. The pIC50 in experiment [3] is 6.90.

The compound `Cc1ccccc1NC(=O)NCCCC[C@H](NC(=O)C(Cc1c[nH]c2ccccc12)NC(=O)OC(C)(C)C)C(=O)NCCCC(=O)NC(Cc1ccccc1)C(N)=O` (stereo not given in full) displayed a PI hydrolysis in experiment [1] of 9%. This compound showed an inhibition in experiment [2] of 11%. Further, in experiment [3], the pIC50 is 6.13.

As for `Cc1ccccc1NC(=O)NCCCC[C@H](NC(=O)C(Cc1c[nH]c2ccccc12)NC(=O)OC(C)(C)C)C(=O)NCCCCCC(=O)NC(Cc1ccccc1)C(N)=O` (stereo not given in full), the PI hydrolysis in experiment [1] is 5%. The inhibition in experiment [2] turned out to be 6%. The same compound gave a pIC50 in experiment [3] of 5.92.

With `Cc1ccccc1NC(=O)NCCCC[C@H](NC(=O)C(Cc1c[nH]c2ccccc12)NC(=O)OC(C)(C)C)C(=O)N(C)CCCC(=O)N(C)C(Cc1ccccc1)C(N)=O` (stereo not given in full), the PI hydrolysis in experiment [1] came to 64%. This compound showed an inhibition in experiment [2] of 4%. The compound also had a pIC50 in experiment [3] of 7.72.

With `Cc1ccccc1NC(=O)NCCCC[C@H](NC(=O)[C@H](Cc1c[nH]c2ccccc12)NC(=O)OC(C)(C)C)C(=O)NCC(=O)N(C)[C@@H](Cc1ccccc1)C(N)=O` (Boc-WK([CO-NH(2-Me-phenyl)])G[NMeF]-NH2), the pIC50 in experiment [3] was 6.85.

In experiment [1], `Cc1ccccc1NC(=O)NCCCC[C@H](NC(=O)C(Cc1c[nH]c2ccccc12)NC(=O)OC(C)(C)C)C(=O)N(C)CCC(=O)NC(Cc1ccccc1)C(N)=O` (stereo not given in full) had a PI hydrolysis of 61%. The inhibition in experiment [2] is 14%. Besides, in experiment [3], the pIC50 was 7.21.

The compound `Cc1ccccc1NC(=O)NCCCC[C@H](NC(=O)C(Cc1c[nH]c2ccccc12)NC(=O)OC(C)(C)C)C(=O)N1CCC(=O)N(C(Cc2ccccc2)C(N)=O)CC1` (stereo not given in full) came in with a PI hydrolysis in experiment [1] of 1%. Further, the inhibition in experiment [2] came to 8%. In experiment [3], this compound had a pIC50 of 6.12.

Turning to `Cc1ccccc1NC(=O)NCCCC[C@H](NC(=O)[C@H](Cc1c[nH]c2ccccc12)NC(=O)OC(C)(C)C)C(=O)NCC(=O)N[C@@H](Cc1ccccc1)C(N)=O` (Boc-WK([CO-NH(2-Me-phenyl)])GF-NH2), in experiment [3], the pIC50 was 6.04.

Turning to `Cc1ccccc1NC(=O)NCCCC[C@H](NC(=O)C(Cc1c[nH]c2ccccc12)NC(=O)OC(C)(C)C)C(=O)NCCCCCC(=O)N(C)C(Cc1ccccc1)C(N)=O` (stereo not given in full), the PI hydrolysis in experiment [1] was determined as 4%. In addition, the pIC50 in experiment [3] is 5.88.
